1 compound from ChEMBL document CHEMBL1142233, “Treatment of diabetes and atherosclerosis by inhibiting fatty-acid-binding protein aP2” (2007) can be followed below.

The structures appear in SMILES notation. The source made the active and inactive calls. The rule behind the calls is not given here.

Test [1] can be described thus: Reduction of Mcp1 expression mouse aP2-/-R macrophage cells (re-expression of aP2) relative to control. In kind it is functional, cell-based. In outline: (§1)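 Mouse aP2⁺/⁺ and aP2-reconstituted aP2⁻/⁻ macrophage lines were grown in RPMI with FBS or 5% LPDS, with inhibitor in DMSO or vehicle. Mcp-1, Il1β, Il6 and Tnf mRNA were measured by SYBR Green qRT-PCR (annealing at 58 °C, 50 cycles), normalized to 18s rRNA and then to untreated cells. Mean ± s.e.m.; at least triplicate.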

Test [2] deals with Mus musculus. Briefly: Increase in insulin-stimulated IRbeta tyrosine 1162/1163 phosphorylation in ob/ob mouse adipose tissue at 40 mg/kg/day, po relative to control. In kind it is functional, organism-based. Summed up:
(§2)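 Male ob/ob mice were dosed by oral gavage at 40 mg kg⁻¹ d⁻¹ or with vehicle. After 6 h food withdrawal and tribromoethanol anaesthesia, insulin (2 IU kg⁻¹) or PBS went into the portal vein. Adipose tissue was taken 3 min later, lysed and immunoblotted for IRβ pTyr1162/1163, AKT pSer473 and total proteins. Signals were quantified by densitometry.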

Test [3] concerns Mus musculus. Briefly: Increase in insulin-stimulated AKT serine 473 phosphorylation in ob/ob mouse adipose tissue at 40 mg/kg/day, po relative to control. In kind it is functional, organism-based. In outline: as §2
The test system of test [4] is Mus musculus. Briefly: Decrease in Scd1 expression in liver of ob/ob mouse at 40 mg/kg/day, po. In kind it is functional, organism-based. Summed up: (§3)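 Liver from male ob/ob mice gavaged daily for 6 weeks from 8 weeks of age, n = 6 per group. mRNA measured by SYBR Green real-time PCR: 95 °C 4 min, then 50 cycles of 95 °C 15 s, 58 °C 30 s, 72 °C 30 s. Normalized to 18s rRNA.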

Test [5] concerns Mus musculus. Briefly: Decrease in Acaca expression in liver of ob/ob mouse at 40 mg/kg/day, po. The class given is functional, organism-based. Summed up:
as §3

Test [6] deals with THP-1. Briefly: Reduction of IL6 expression in human THP1 cells expressing aP2 relative to control. The class given is functional, cell-based.
In test [7] the test system is Mus musculus. Briefly: Increase in adiponectin level in ob/ob mouse plasma at 40 mg/kg/day, po after 6 weeks relative to control. In kind it is functional, organism-based. Summed up:
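Plasma from male ob/ob mice after 6 weeks of daily oral gavage (started at 8 weeks), 6 h fasted, n = 6 per group. Adiponectin measured by ELISA.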

For test [8], the system named is Mus musculus. Briefly: Effect on glycerol level in ob/ob mouse at 40 mg/kg/day, po after 6 weeks relative to control. The class given is functional. In outline:
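Male ob/ob mice given oral gavage daily for 6 weeks from 8 weeks old, n = 6 per group. Blood taken after 6 h fast before and after treatment; fed glucose taken at week 2. Glucose by meter on 3 μl whole blood, insulin by ultrasensitive ELISA, cholesterol, FFA and glycerol by colorimetric microplate assays.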

The subject of test [9] is Mus musculus. Briefly: Suppression of clamp hepatic glucose production in ob/ob mouse at 40 mg/kg/day, po after 4 weeks by hyperinsulinemic-euglycaemic clamp studies. The class given is functional, organism-based. Summed up:
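Clamps were run in ob/ob mice after 4 weeks of oral gavage at 40 mg kg⁻¹ d⁻¹ (vehicle n = 7, treated n = 9), with jugular catheters placed 4 days earlier. Insulin was infused at 12.5 mU kg⁻¹ min⁻¹, 25% glucose at variable rates held basal glycaemia, and ³H-glucose ran at 0.1 μCi min⁻¹. Clamp hepatic glucose production = whole-body uptake minus glucose infusion rate.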

Test [10] concerns Mus musculus. Briefly: Increase in glucose uptake in gastrocnemius muscle in ob/ob mouse at 40 mg/kg/day, po after 4 weeks by hyperinsulinemic-euglycaemic clamp studies relative to control. The class given is functional, organism-based. Summed up:
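Ob/ob mice after 4 weeks of treatment, jugular catheterized 4 days earlier. Clamp with insulin at 12.5 mU kg⁻¹ min⁻¹, variable 25% glucose to hold basal glucose, and ³H-glucose at 0.1 μCi min⁻¹ with 2-¹⁴C-DG. Tissue uptake computed from the fitted plasma 2-¹⁴C-DG curve and tissue 2-¹⁴C-DG-6-phosphate content. n = 7 and 9.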

The species entered for test [11] is Mus musculus. Briefly: Decrease in glucose level in wild type mouse fed on high fat diet after 4 weeks by glucose tolerance test relative to control. The class given is functional, organism-based. Summed up: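 Wild-type C57BL/6J mice on 60% fat diet from 4 weeks of age, gavaged with 40 mg kg⁻¹ d⁻¹ or vehicle for 4 weeks starting at 20 weeks of age. Glucose tolerance tested with 1.5 g kg⁻¹ intraperitoneal glucose after an overnight fast.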

The test system of test [12] is Mus musculus. Briefly: Effect on cholesterol level in 5-week old apoE-/- C57BL/6J mouse fed on western diet and administered with 15 mg/kg/day, po drug at 12 week in 12-18 week late intervention study. The class given is functional. In outline:
(§4)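 Male Apoe−/− mice on western diet (21% fat, 0.21% cholesterol) from 4–5 weeks of age. Oral gavage for 6 weeks from age 5 or 12 weeks; vehicle 10% 1-methyl-2-pyrrolidone, 5% cremophor EL with ethanol in water. Blood taken after 6 h fast before and after treatment. Glucose by meter; insulin by ELISA; lipids and glycerol colorimetric.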

The subject of test [13] is Mus musculus. Briefly: Effect on glycerol level in 5-week old apoE-/- C57BL/6J mouse fed on western diet and administered with 15 mg/kg/day, po drug at 12 week in 12-18 week late intervention study. The class given is functional. Summed up:
as §4

Test [14] deals with Mus musculus. Briefly: Effect on adiponectin level in 5-week old apoE-/- C57BL/6J mouse fed on western diet and administered with 15 mg/kg/day, po drug at 12 week in 12-18 week late intervention study. The class given is functional. In outline: as §4
The subject of test [15] is THP-1. Briefly: Increase in ABCA1 protein level in human THP1 cells at 25 uM relative to control. In kind it is functional, cell-based.
The subject of test [16] is Macrophage. Briefly: Increase in cholesterol efflux in mouse aP2+/+ macrophage cells at 25 uM relative to control. The class given is functional, cell-based. Summed up: (§5)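 Macrophages loaded 24 h in RPMI with 5% LPDS, 1 μCi ml⁻¹ ³H-cholesterol and 50 μg ml⁻¹ acLDL, ± 25 μM inhibitor. Equilibrated 24 h in 0.2% fatty-acid-free BSA ± inhibitor, then 4 h ± APOA1 20 μg ml⁻¹. Efflux = medium ³H as % of total, per mg protein; mouse lines normalized to untreated aP2+/+.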

Test [17] has as its system Macrophage. Briefly: Increase in cholesterol efflux in mouse aP2-/-R macrophage cells (re-expression of aP2) at 25 uM relative to control. In kind it is functional, cell-based. Summed up:
as §5

Test [18] is described as follows: Reduction of Mcp1 expression mouse aP2+/+ macrophage cells relative to control. The class given is functional, cell-based. In outline: as §1
Test [19] relates to Mus musculus. Briefly: Decrease in F4/80 (Emr1) expression in ob/ob mouse adipose tissue at 40 mg/kg/day, po. The class given is functional, organism-based.
Test [20] concerns Mus musculus. Briefly: Decrease in IL1-beta expression in ob/ob mouse adipose tissue at 40 mg/kg/day, po. The class given is functional, organism-based.
Test [21] deals with Mus musculus. Briefly: Decrease in TNF expression in ob/ob mouse adipose tissue at 40 mg/kg/day, po. The class given is functional, organism-based.
The test system of test [22] is Mus musculus. Briefly: Increase in glucose metabolism in ob/ob mouse at 40 mg/kg/day, po after 4 weeks by glucose tolerance test. In kind it is functional, organism-based. In outline: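 Male ob/ob mice after 4 weeks of daily 40 mg kg⁻¹ oral gavage (started at 8 weeks), n = 6 per group. Glucose tolerance tested with 0.5 g kg⁻¹ intraperitoneal glucose after an overnight fast.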

The species entered for test [23] is Mus musculus. Briefly: Decrease in fatty acid uptake in wild type mouse aP2+/+ mal1+/+ preadipocytes after 24 hrs. In kind it is functional. In outline:
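Immortalized mouse pre-adipocytes differentiated with dexamethasone, IBMX, rosiglitazone and insulin, then insulin alone. Cells incubated 24 h in DMEM with 2% FBS plus inhibitor, then moved to DMEM with 2% BSA and given ³H-stearate at 37 °C for 30 min. Lysate counted by scintillation; values normalized to protein and expressed as % of untreated.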

On to `CCc1c(-c2ccccc2)c(-c2ccccc2)nn1-c1ccccc1-c1cccc(OCC(=O)O)c1`, for which the result (in [1]; in the test with Mus musculus [2]; with Mus musculus [3]; with Mus musculus [4]; with Mus musculus [5]; in the test on THP-1 [6]) was Active. Moreover, the result in the test on Mus musculus [7], with Mus musculus [9], with Mus musculus [10], in the test listed under Mus musculus [11], in the test with THP-1 [15] and in the test with Macrophage [16] was Active. For the same compound, the outcome (in the test on Macrophage [17]; in test [18]; with Mus musculus [19]; in the test on Mus musculus [20]; with Mus musculus [21]; in the test with Mus musculus [22]) was Active. In addition, the Activity in the test on Mus musculus [8] was 0.56 mM; in the test with Mus musculus [12] it was 2277.2 mg/dL; in the test on Mus musculus [13] it was 3.55 mM; in the test on Mus musculus [14], 5.78 µg/mL; in the test filed under Mus musculus [23] it was “Dose-dependent effect”.
